Tests used:
[1] = biological target: T1, Serine/threonine-protein kinase B-raf (Homo sapiens, UniProt P15056, V600E); experiment: Inhibition of BRAF V600E mutant-mediated ERK phosphorylation in human WM266.4 cells; assay type: cell-based
[2] = Antiproliferative activity against human WM266.4 cells after 6 days by SRB assay; assay type: functional; details: WM 266-4, 144 h
Outline: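 SRB cell proliferation assay on WM266.4 melanoma cells, which carry mutant BRAF. Growth inhibition is reported as GI50.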

[3] = biological target: T1, Serine/threonine-protein kinase B-raf; experiment: Inhibition of human BRAF V600E mutant expressed in Sf9 cells
[4] = Antiproliferative activity against human WM1361 cells after 5 days by SRB assay; details: WM1361, 120 h
[5] = Antiproliferative activity against human WM266.4 cells after 5 days by SRB assay; details: WM 266-4, 120 h

T1 sequence (P15056 2-766 V600E limits assumed): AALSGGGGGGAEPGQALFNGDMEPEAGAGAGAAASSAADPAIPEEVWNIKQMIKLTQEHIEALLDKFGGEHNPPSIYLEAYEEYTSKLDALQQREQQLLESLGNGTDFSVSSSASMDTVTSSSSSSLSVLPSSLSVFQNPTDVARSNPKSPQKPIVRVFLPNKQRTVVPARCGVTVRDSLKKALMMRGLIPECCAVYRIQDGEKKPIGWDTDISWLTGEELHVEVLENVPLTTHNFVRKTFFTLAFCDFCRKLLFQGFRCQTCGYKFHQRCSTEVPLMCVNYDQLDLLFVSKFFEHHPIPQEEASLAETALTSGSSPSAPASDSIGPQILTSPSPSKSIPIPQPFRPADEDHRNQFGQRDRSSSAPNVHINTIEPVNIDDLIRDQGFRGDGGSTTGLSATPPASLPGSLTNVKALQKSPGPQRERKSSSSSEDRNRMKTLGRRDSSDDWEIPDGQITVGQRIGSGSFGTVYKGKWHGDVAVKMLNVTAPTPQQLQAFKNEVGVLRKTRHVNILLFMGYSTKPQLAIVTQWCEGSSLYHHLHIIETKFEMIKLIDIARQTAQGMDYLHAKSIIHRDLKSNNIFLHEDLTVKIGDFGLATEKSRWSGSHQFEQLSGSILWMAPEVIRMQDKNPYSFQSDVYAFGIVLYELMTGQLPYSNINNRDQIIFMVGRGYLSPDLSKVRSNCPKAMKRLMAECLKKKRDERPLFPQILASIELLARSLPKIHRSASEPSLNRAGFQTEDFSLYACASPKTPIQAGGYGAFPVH

Row | IC50 [1] [µM] | IC50 [3] [µM] | SMILES | GI50 [2] [µM] | GI50 [4] [µM] | GI50 [5] [µM]
1 | 21.1 | 0.062 | O=C(Nc1cccc(Oc2ccnc3[nH]c(=O)[nH]c23)c1)c1cc(F)cc(N2CCOCC2)c1 | 25.1 |  | 
2 | 15 | 0.043 | O=C(Nc1cccc(Oc2ccnc3[nH]c(=O)[nH]c23)c1)c1cc(OC(F)(F)F)ccc1F | 1.2 |  | 
3 | 14.6 | 0.071 | O=C(Nc1cccc(Oc2ccnc3[nH]c(=O)[nH]c23)c1)c1cc(Cl)cc(OC(F)(F)F)c1 | 6.5 |  | 
4 | 13.7 | 0.274 | CC(C)(C)c1cc(C(=O)Nc2cccc(Oc3ccnc4[nH]c(=O)[nH]c34)c2)n(-c2ccccc2)n1 | 3.1 |  | 
5 | 13.7 | 0.087 | CC(C)c1cc(C(=O)Nc2cccc(Oc3ccnc4[nH]c(=O)[nH]c34)c2)n(-c2ccccc2)n1 | 5.7 |  | 
6 | 7.56 | 0.014 | O=C(Nc1cccc(Oc2ccnc3[nH]c(=O)[nH]c23)c1)c1cccc(OC(F)(F)F)c1 | 1 |  | 
7 | > 100 | 0.115 | O=C(Nc1cccc(Oc2ccnc3[nH]c(=O)[nH]c23)c1)c1cccc(N2CCCC2)c1 | > 10 |  | 
8 | 3.5 | 0.017 | CC(C)(C)c1cccc(C(=O)Nc2cccc(Oc3ccnc4[nH]c(=O)[nH]c34)c2)c1 | 1.83 |  | 
9 | 16 | 0.033 | O=C(Nc1cc(F)cc(Oc2ccnc3[nH]c(=O)[nH]c23)c1)c1cccc(OC(F)(F)F)c1 | 2.4 |  | 
10 | 20.4 | 0.057 | O=C(Nc1cccc(Oc2ccnc3[nH]c(=O)[nH]c23)c1)c1cccc(-n2cccc2)c1 | 1.1 |  | 
11 | 14.6 | 0.048 | O=C(Nc1cccc(OC(F)(F)F)c1)c1cccc(Oc2ccnc3[nH]c(=O)[nH]c23)c1 | 2.4 |  | 
12 | 12.2 | 0.026 | O=C(Nc1cccc(Oc2ccnc3[nH]c(=O)[nH]c23)c1)Nc1cc(C(F)(F)F)ccc1F | 1.6 |  | 

Second part, the compound before the results:

Row | SMILES | IC50 [1] [µM] | IC50 [3] [µM] | GI50 [2] [µM] | GI50 [4] [µM] | GI50 [5] [µM]
13 | O=C(Nc1cc(Oc2ccnc3[nH]c(=O)[nH]c23)c(F)cc1F)c1cccc(OC(F)(F)F)c1 | 6.9 | 0.01 | 4.6 |  | 
14 | O=C(Nc1cc(Cl)cc(Oc2ccnc3[nH]c(=O)[nH]c23)c1)c1cccc(OC(F)(F)F)c1 | 11.3 | 0.033 | 1.9 |  | 
15 | O=C(Nc1cccc(Oc2ccnc3[nH]c(=O)[nH]c23)c1)Nc1ccc(Cl)c(C(F)(F)F)c1 | 10.7 | 0.015 | 4.2 |  | 
16 | O=C(Nc1cccc(Oc2ccnc3[nH]c(=O)[nH]c23)c1)c1cccc(OC(F)(F)C(F)F)c1 | 5.7 | 0.023 | 0.841 |  | 
17 | O=C(Nc1cccc(Oc2ccnc3[nH]c(=O)[nH]c23)c1)c1cccc(OC(F)(F)F)c1F | 6.7 | 0.015 | 0.57 |  | 
18 | O=C(Nc1cccc(Oc2ccnc3[nH]c(=O)[nH]c23)c1)c1ccc(F)c(OC(F)(F)F)c1 | 27.7 | 0.049 | 7.4 |  | 
19 | O=C(Nc1cccc(Oc2ccnc3[nH]c(=O)[nH]c23)c1)c1cccc(N2CCCCC2)c1 | 15.4 | 0.047 | 9.6 |  | 
20 | O=C(Nc1ccc(Cl)c(C(F)(F)F)c1)c1cccc(Oc2ccnc3[nH]c(=O)[nH]c23)c1 | 8.2 | 0.09 | 7.3 |  | 
21 | O=C(Nc1cccc(OC(F)(F)C(F)F)c1)c1cccc(Oc2ccnc3[nH]c(=O)[nH]c23)c1 | 8 | 0.24 | 0.677 |  | 
22 | O=C(Nc1cccc(SC(F)(F)F)c1)c1cccc(Oc2ccnc3[nH]c(=O)[nH]c23)c1 | 13 | 0.187 | 9.2 |  | 
23 | CC(C)(C)c1cccc(NC(=O)Nc2cccc(Oc3ccnc4[nH]c(=O)[nH]c34)c2)c1 | 10.3 | 0.195 | 12.9 |  | 
24 | Cc1ccc(-n2nc(C(F)(F)F)cc2NC(=O)Nc2cccc(Oc3ccnc4[nH]c(=O)[nH]c34)c2)cc1 | 4.8 | 0.4 | 4.28 |  | 
25 | O=C(Nc1cccc(Oc2ccnc3[nH]c(=O)[nH]c23)c1)c1cccc(SC(F)(F)F)c1 | 6.48 | 0.005 | 5.1 |  | 
26 | O=C(Nc1cc(Oc2ccnc3[nH]c(=O)[nH]c23)ccc1Cl)c1cccc(OC(F)(F)F)c1 | > 100 | 0.24 | 35 |  | 
27 | Cc1ccc(-n2nc(C(C)(C)C)cc2NC(=O)Nc2cccc(Oc3ccnc4[nH]c(=O)[nH]c34)c2)cc1 | 0.83 | 0.128 | 0.705 |  | 
28 | O=C(Nc1cccc(Oc2ccnc3[nH]c(=O)[nH]c23)c1)c1ccc(Cl)c(C(F)(F)F)c1 | 28 | 0.124 | 13.4 |  | 
29 | CNC(=O)c1cc(Oc2ccc(NC(=O)Nc3ccc(Cl)c(C(F)(F)F)c3)cc2)ccn1 [SORAFENIB] |  |  |  | 4.34 | 4.93
